Test results from ChEMBL document CHEMBL1811910, “Semisynthetic analogues of the marine cembranoid sarcophine as prostate and breast cancer migration inhibitors” (Bioorg Med Chem, 2011).
The source made the active and inactive calls. The calls are words filed in the database; no cut-off is given here.

Legend:
[1] = system: PC-3; experiment: Antimigratory activity against human PC3 cells at 200 uM after 24 hrs by wound healing assay; format: functional, cell-based
In short: (§1)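 Cells grown to >90% confluent monolayer in RPMI 1640 with 10% FBS, glutamine, penicillin/streptomycin at 37 °C, 5% CO2, then scratched with a sterile 200 µL pipette tip. Compounds added in DMSO, in triplicate; PMH 200 µM positive control, DMSO vehicle control. After 24 h serum-starved incubation, cells were fixed and Diff Quick stained. Migrated cells counted in ≥3 random 400× fields, reported as mean ± SEM.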

[2] = system: MDA-MB-231; experiment: Antimigratory activity against human MDA-MB-231 cells at 200 uM after 24 hrs by wound healing assay; format: functional, cell-based; in short: as §1
[3] = system: PC-3; experiment: Antiproliferative activity against human PC3 cells at 5 to 50 uM after 24 hrs by MTT assay; format: functional, cell-based
In short: (§2)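 After 3-4 passages in RPMI 1640 with 10% FBS, cells were seeded at 8 × 10^3 per well and left to attach for 24 h. Medium was then replaced with serum-free RPMI containing compound at 50, 20, 10 or 5 µM. Viability was read by MTT conversion to formazan, and cell number was taken from a standard curve of plated cells, with cells kept in exponential growth.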

[4] = system: MDA-MB-231; experiment: Antiproliferative activity against human MDA-MB-231 cells at 5 to 50 uM after 24 hrs by MTT assay; format: functional, cell-based; in short: as §2
[5] = system: MDA-MB-231; experiment: Antimigratory activity against human MDA-MB-231 cells at 50 uM after 24 hrs by wound healing assay; format: functional, cell-based; in short: as §1
[6] = system: PC-3; experiment: Antimigratory activity against human PC3 cells at 50 uM after 24 hrs by wound healing assay; format: functional, cell-based; in short: as §1
[7] = system: MDA-MB-231 (Homo sapiens); experiment: Antimigratory activity against human MDA-MB-231 cells at 5 to 30 uM after 24 hrs by wound healing assay
[8] = system: MDA-MB-231; experiment: Antimigratory activity against human MDA-MB-231 cells after 24 hrs by wound healing assay; format: functional, cell-based; conditions: MDA-MB-231, 24 h; in short: as §1
[9] = system: MDA-MB-231; experiment: Antimigratory activity against human MDA-MB-231 cells at 5 to 30 uM after 24 hrs by wound healing assay; format: functional, cell-based; in short: as §1
[10] = system: MDA-MB-231; experiment: Antiproliferative activity against human MDA-MB-231 cells after 24 hrs by MTT assay; format: functional, cell-based; conditions: MDA-MB-231, 24 h; in short: as §2
[11] = system: PC-3; experiment: Antimigratory activity against human PC3 cells after 24 hrs by wound healing assay; format: functional, cell-based; conditions: PC-3, 24 h; in short: as §1

SMILES	Activity [3]	Activity [4]	Activity [5]	Activity [6]	other results
O=C1NC(=O)/C(=C/c2ccc(O)cc2)N1					Activity [1]: Active; Activity [2]: Active
CC1=C2CC/C(C)=C/CC[C@]3(C)O[C@H]3CC/C(C)=C/[C@@H]2OC1=O	inactive	inactive			
CCCO[C@H]1CC/C(C)=C/[C@@H]2OC(=O)C(C)=C2CC/C(C)=C/CC[C@]1(C)O	inactive	inactive	Active	Active	
CCCCO[C@H]1CC/C(C)=C/[C@@H]2OC(=O)C(C)=C2CC/C(C)=C/CC[C@]1(C)O	inactive				Activity [7]: inactive; IC50 [8]: 30 µM; Activity [9]: inactive; IC50 [10]: 20 µM
CC1=C2CC/C(C)=C/CC[C@]3(C)O[C@H]3CC/C(C)=C\[C@H]2OC1	inactive	inactive		Active	
C=C1CC/C=C(\C)CCC2=C(C)C(=O)O[C@H]2/C=C(\C)CC[C@@H]1O	inactive	inactive	Active		
C=C1CC/C=C(\C)CCC2=C(C)C(=O)O[C@H]2/C=C(\C)CCC1=O	inactive	inactive			
C=C1CC/C=C(\C)CCC2=C(C)C(=O)O[C@H]2/C=C(\C)CC[C@@H]1OC(=O)NCCCC	inactive			Active	Activity [7]: Active; IC50 [8]: 4.83 µM; Activity [9]: Active; IC50 [10]: 7 µM
C=C1CC/C=C(\C)CCC2=C(C)C(=O)O[C@H]2/C=C(\C)CC[C@@H]1OC(=O)NCCCCC	inactive	inactive	Active		
C=C1CC/C=C(\C)CCC2=C(C)C(=O)O[C@H]2/C=C(\C)CC[C@@H]1OC(=O)NC1CCCCC1	inactive			Active	Activity [7]: Active; IC50 [8]: 17.2 µM; IC50 [11]: 15.5 µM; Activity [9]: Active; IC50 [10]: 45 µM
C=C1CC/C=C(\C)CCC2=C(C)C(=O)O[C@H]2/C=C(\C)CC[C@@H]1OC(=O)NCCCCl	inactive	inactive			
C=C1CC/C=C(\C)CCC2=C(C)C(=O)O[C@H]2/C=C(\C)CC[C@@H]1OC(=O)Nc1ccccc1	inactive	inactive	Active	Active	IC50 [11]: 16.3 µM
CC1=C2CC/C(C)=C/CC[C@]3(C)O[C@H]3CC/C(C)=C/[C@@H]2OC1	inactive	inactive	Active		
CC1=C2CC/C(C)=C/CC[C@](C)(O)[C@@H](O)CC/C(C)=C/[C@@H]2OC1=O	inactive	inactive	Active		
C=CCNC(=O)N(CC=C)C(=O)N(CC=C)C(=O)O[C@H]1CC/C(C)=C/[C@@H]2OC(=O)C(C)=C2CC/C(C)=C/CCC1=C	inactive	inactive	Active	Active	IC50 [11]: 24.3 µM
CO[C@H]1CC/C(C)=C/[C@@H]2OC(=O)C(C)=C2CC/C(C)=C/CC[C@]1(C)O	inactive	inactive			
